The values below come from article PMC3972320 (Kidney international, 2013).

Molecules are shown by their SMILES.

The test system of data set [1] is human OCT2. It is filed as cell-based.
The test system of data set [2] is OCT2 mRNA. As to the kind of experiment: OCT2 mRNA by qPCR in NRK cells transfected with human OCT2/V5. It is filed as cell-based, rat. The settings on record: DSAL, NRK cells transfected with human OCT2/V5 and Klotho plasmid.
Data set [3] relates to human OCT2. Nature of the data set: Cell surface. It is filed as cell-based. The settings on record: DSAL, OCT2/V5-transfected CHO cells.
The nature of data set [4]: 14C-TEA kinetic study in vivo. More on the design: species or system mouse. The settings on record: single injection 10 μl/g BW. In short, it runs like this: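 Male WT, Kl/+ and Tg-Kl mice (129sv background, 12–14 weeks, 30–40 g) got a single i.v. dose of 14C-tetraethylammonium (10 μl/g BW; 0.1 mCi/ml, specific activity 3.5 mCi/mmol). Blood and urine were sampled at 0, 30, 60 and 90 […] post injection, with radioactivity by liquid scintillation counting. AUC0-60 is given as mean ± SD of 3 experiments per genotype.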

The test system of data set [5] is NRK cells. Nature of the data set: TUNEL staining of apoptotic NRK cells. It is filed as cell-based, rat. In short, it runs like this: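 NRK rat renal epithelial cells on glass coverslips were serum-starved overnight after confluence. […] Cells were PFA-fixed and TUNEL-stained with DAPI counterstain, then imaged by confocal microscopy. TUNEL-positive/DAPI-positive cells were counted in 5 fields at 40X, across 4 independent experiments.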

In data set [6] the target is T1, human OCT2 (Homo sapiens, UniProt O15244).
T1 sequence (O15244 1-555): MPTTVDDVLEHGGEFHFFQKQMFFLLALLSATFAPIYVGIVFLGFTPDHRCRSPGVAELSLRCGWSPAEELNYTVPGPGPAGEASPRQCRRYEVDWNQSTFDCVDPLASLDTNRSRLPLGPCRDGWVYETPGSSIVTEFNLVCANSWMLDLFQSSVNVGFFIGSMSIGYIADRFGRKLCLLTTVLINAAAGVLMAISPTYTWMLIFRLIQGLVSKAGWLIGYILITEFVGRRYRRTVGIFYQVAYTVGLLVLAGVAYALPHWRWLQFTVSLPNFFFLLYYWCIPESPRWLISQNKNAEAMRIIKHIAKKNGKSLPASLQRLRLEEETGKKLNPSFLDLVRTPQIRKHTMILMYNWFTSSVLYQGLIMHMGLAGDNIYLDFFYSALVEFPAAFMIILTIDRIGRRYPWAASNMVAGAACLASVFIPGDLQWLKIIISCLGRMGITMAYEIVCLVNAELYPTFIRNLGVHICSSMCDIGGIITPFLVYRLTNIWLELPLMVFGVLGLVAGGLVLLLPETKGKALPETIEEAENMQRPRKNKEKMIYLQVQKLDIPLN
It is filed as cell-based. The settings on record: β-glucuronidase 100μg/ml, sialidase 0.1 IU/ml, cimetidine 0.1 mM, added 16 hours prior to assay.

In data set [7] the test system is NRK cells. Nature of the data set: Oregon Green 488-labeled fluorescent cisplatin uptake by NRK cells. It is filed as cell-based, rat.
Data set [8] deals with NRK cells. Nature of the data set: LDH release from NRK cells on Transwell plates. It is filed as cell-based, rat.
Data set [9] deals with organic cation transporter (OCT). Nature of the data set: 14C-TEA uptake by NRK cells. It is filed as cell-based, rat. The note with it: agent added after 14C-TEA.
Data set [10] has as its system patients. The settings on record: among patients with AKI; cited from earlier work.

Consider `O=C(O)[C@@H](O)[C@H]1OC(=O)[C@H](O)[C@H]1O` [DSAL, D-Saccharic acid 1,4-lactone], for which, in [1] (CHO cells transfected with OCT2/V5, β-glucuronidase 100μg/ml, DSAL 10 μM alone), the “OCT2 protein expression by immunocytochemistry” value is “had no effect”. Besides, in data set [1] (DSAL 10 μM, CHO cells, immunocytochemistry and immunoblot), the “effect on the reduction of OCT2 protein by β-glucuronidase” value was “completely blocked”. The “effect on the reduction of rat oct2 mRNA induced by Klotho” value in data set [2] was “did not abolish”. The “effect on Klotho-induced reduction of cell surface OCT2 (2 hours and 2 days)” value in data set [3] is “blocked”.

On to `CC[N+](CC)(CC)CC` [^14C-TEA, ^14C-tetraethylammonium], for which the “AUC0-60 of 14C-TEA, Blood 14C-TEA” value in data set [4] (Kl/+ mice) is given as 4.13±0.12 (3) nmol/μl; in [4] (Tg-Kl mice), 2.22±0.12 (3) nmol/μl; in data set [4] (WT mice), 2.68±0.18 (3) nmol/μl. Moreover, the “AUC0-60 of 14C-TEA, Urine excretion rate 14C-TEA” value in [4] (Tg-Kl mice) is listed as 1.36±0.08 (3) pmol/mim; in data set [4] (WT mice) it was 2.08±0.08 (3) pmol/mim.

As to `CN/C(=N/CCSCc1nc[nH]c1C)NC#N` [cimetidine], in data set [5] (Klotho or cimetidine basolateral), the “cisplatin-triggered apoptosis (TUNEL), basolateral co-incubation of agent” value was “rescued”. In data set [6], the “14C-TEA uptake in OCT2-expressing CHO cells” value is reported as “reduced”. Also, in [7] (NRK cells, confocal imaging), the “fluorescent cisplatin uptake, agent added to apical side” value is on record as “not by either agent added to the apical side” and the “fluorescent cisplatin uptake, agent added to basolateral side” value is on record as “blocked”. For the same compound, in [8] (cisplatin 0.1 mM basolateral, Klotho 0.4 nM or cimetidine 0.1 mM apical), the “LDH release induced by basolateral cisplatin, agent added into apical side” value is “not cimetidine decreased LDH release”. Besides, in data set [8] (cisplatin 0.1 mM, Klotho 0.4 nM or cimetidine 0.1 mM on basolateral side), the “LDH release induced by basolateral cisplatin, basolateral co-incubation of agent” value is given as “significantly reduced LDH release”. Moreover, in [1] (CHO cells transfected with OCT2/V5, β-glucuronidase 100μg/ml, sialidase 0.1 IU/ml, cimetidine 0.1 mM), the “OCT2 abundance in total cell membrane pool by immunoblot” value is listed as “did not alter”. The “inhibition of 14C-TEA uptake when 14C-TEA added to basolateral medium 20 minutes prior to agent” value in data set [9] is given as “inhibitory effect was absent”.

As to `N.N.[Cl][Pt][Cl]` [cisplatin, cis-diammine-dichloroplatinum], in data set [10], the “patients with AKI still having elevated SCr 15 days after treatment” value is on record as 50%. Besides, the “apoptosis (TUNEL) on cisplatin addition to basolateral medium” value in data set [5] is “triggers apoptosis”. The “side of entry of Oregon Green 488-labeled cisplatin into NRK cells” value in data set [7] (Transwell, apical or basolateral addition) is “entered NRK cells solely from the basolateral side”.
